Data on two sequences can be found in ChEMBL document CHEMBL1124920, “cis-diamineplatinum (II) complexes containing phosphono carboxylate ligands as antitumor agents” (J Med Chem, 1990).

Experiment [1] concerns Mus musculus. In words: Antitumor activity against CFW mice bearing Sarcoma 180 ascites (S180a) following i.p. administration. The class given is functional, organism-based. The procedure, abridged:
(§1)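 Female CFW mice (18-25 g) were implanted ip with 2 × 10^6 Sarcoma 180 ascites cells on day 0. Compound was given ip in 0.5 mL water on day 1, with six mice per dose. The run lasted twice the control MST, and survivors were counted as dying then. Activity is % ILS of MST; >50% counts as active, and the maximum is 100%.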

For experiment [2], the system named is L1210. In words: Antitumor activity (ip) against CDF1 mice bearing Leukemia L1210 cells in 6 mice. The class given is functional, organism-based. The conditions noted are these: Mus musculus. The gist of the method: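 Female CDF1 mice (16-22 g) inoculated ip with 1 × 10^6 L1210 cells in 0.5 mL […] on day 0. Compound given day 1 in 0.5 mL water, six mice per dose. Vehicle controls and cisplatin 8 mg/kg positive controls included. Run to 3× control MST, survivors scored as dying then. Read-out %ILS of MST; >25% active, maximum 200%.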

The species entered for experiment [3] is Mus musculus. In words: Optimal dose in Sarcoma inoculated CFW mice. The class given is functional, organism-based. The gist of the method: as §1
The test system of experiment [4] is L1210. In words: Antitumor activity (ip) against CDF1 mice bearing Leukemia L1210 cells. The conditions noted are these: Mus musculus. The class given is functional, organism-based. The procedure, abridged:
(§2)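 Female CDF1 mice (16-22 g) received 1 × 10^6 L1210 cells ip in 0.5 mL […] on day 0. Test compound was given in 0.5 mL water on day 1, with six mice per dose. The study ended at 3× the control mean survival time (MST), and survivors were scored as dying that day. ILS is the % increase in MST over controls; >25% counts as active, and the maximum possible is 200%.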

Experiment [5] has as its system Mus musculus. In words: Number of surviving CFW mice bearing Sarcoma 180 ascites (S180a) (6 mice treated i.p.). The class given is functional, organism-based. The gist of the method:
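Female CFW mice (18-25 g) implanted ip with 2 × 10^6 S180 ascites cells on day 0. Compound given ip in 0.5 mL water on day 1, adjusted to pH 7, six mice per dose. Vehicle and cisplatin control groups included. Run to twice control MST, survivors counted as dying that day. Read-out %ILS of MST; >50% active, maximum 100%.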

Experiment [6] concerns L1210. In words: Optimal dose of the compound measured in mg/kg against CDF1 mice bearing L1210 leukemia cells. The class given is functional, organism-based. The conditions noted are these: Mus musculus. The gist of the method: as §2
Experiment [7] deals with M5076. In words: Relative median time for tumors to reach 1 g in drug-treated groups and the control group (T-C in days). The class given is functional. The procedure, abridged: (§3)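 BDF1 mice of either sex (6-10 weeks) were implanted sc on day 0 with ~25 mg M5076 tumor fragments. Dosing was iv on days 5, 9, 13 and 17, with doses given per injection, in groups of eight. Study ended on day 75. Read-outs were % ILS of MST and T-C, the difference in median days for tumors to reach 1 g. Active means ILS ≥25% or T-C >13 days.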

Experiment [8] concerns M5076. In words: Optimum dose measured in mg/kg. The class given is functional, organism-based.
Experiment [9] concerns M5076. In words: Antitumor activity of the best % ILS of platinum-phospono carboxylate complex against subcutaneously implanted M5076 reticulum cell sarcoma. The class given is functional. The procedure, abridged: as §3

The ILS is the gain in survival time of treated over control animals, in per cent. CARBOPLATIN: the ILS in experiment [1] was found to be 95%; in experiment [4], 90%. The values for the Survivors in experiment [2] and in [5] were 0 and 4, respectively. Further, the DOSE in experiment [3] came out at 120 mg/kg; in [6] it was 80 mg/kg.

For the sequence CISPLATIN, the figures for the ILS in experiment [1], in experiment [4] and in [9] were 81%, 87% and 28%, respectively. For the same sequence, in [7], the T-C was 25. The DOSE in [8] stood at 5; in [3], 8 mg/kg; in [6], 8 mg/kg. Further, the Survivors was found to be 0 in experiment [2] and 3 in experiment [5].
